ChEMBL document CHEMBL4400512, “Searching for new agents active against Candida albicans biofilm: A series of indole derivatives, design, synthesis and biological evaluation” (Eur J Med Chem, 2019)
≈ marks a conversion by molar mass, not a printed value.

What was measured:
[1] = system: Candida albicans; test: Antibiofilm activity against Candida albicans ATCC 10231 assessed as inhibition of mature biofilm formation by XTT reduction assay; type: functional
Method in brief: (§1)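 Biofilm assay after Pierce et al., with compound applied either during biofilm formation or to 24 h pre-formed (mature) biofilm. Read-out is metabolic activity of cells in the biofilm by XTT reduction. BMIC50 is the lowest concentration giving a 50% drop relative to untreated growth control. Tested in triplicate, at least two experiments on separate dates; median reported.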

[2] = system: Candida albicans; test: Antibiofilm activity against Candida albicans ATCC 10231 assessed as inhibition of biofilm formation by XTT reduction assay; type: functional; method in brief: as §1
[3] = system: Candida albicans; test: Antifungal activity against planktonic form of Candida albicans ATCC 10231 by broth microdilution method; type: organism-based; settings: in vitro
Method in brief: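 CLSI M27-A3 broth microdilution. Cells grown on Sabouraud dextrose agar at 35°C for 24 h; final inoculum 1×10^3–5×10^3 cells/mL. Compounds from DMSO stocks, final DMSO below 1%, final range 256–0.25 µg/mL. Controls were DMSO 1% and fluconazole reference. MIC50 is the lowest concentration giving ≥50% growth inhibition. Three independent experiments in duplicate; median reported.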

[4] = Toxicity in Galleria mellonella larvae assessed as larval survival at 500 ug/ml after 24 hrs relative to control
Method in brief: (§2)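 Ten healthy larvae per group, stored at 15°C in the dark. Each got a 20 µL injection into the haemocoel via the last left proleg, with compound freshly made in sterile water containing <1% v/v DMSO. Larvae were incubated at 30°C and survival scored every 24 h; death was no movement on stimulation plus cuticle discolouration. Controls were untreated, pierced-only and vehicle. Mean % survival of two independent experiments.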

[5] = Toxicity in Galleria mellonella larvae assessed as larval survival at 100 ug/ml after 24 hrs relative to control; method in brief: as §2
[6] = Toxicity in Galleria mellonella larvae assessed as larval survival at 50 ug/ml after 24 hrs relative to control; method in brief: as §2
[7] = Toxicity in Galleria mellonella larvae assessed as larval survival at 10 ug/ml after 24 hrs relative to control; method in brief: as §2
[8] = Toxicity in Galleria mellonella larvae assessed as larval survival at 5 ug/ml after 24 hrs relative to control; method in brief: as §2
[9] = Toxicity in Galleria mellonella larvae assessed as larval survival at 500 ug/ml after 48 hrs relative to control; method in brief: as §2
[10] = Toxicity in Galleria mellonella larvae assessed as larval survival at 100 ug/ml after 48 hrs relative to control; method in brief: as §2
[11] = Toxicity in Galleria mellonella larvae assessed as larval survival at 50 ug/ml after 48 hrs relative to control; method in brief: as §2
[12] = Toxicity in Galleria mellonella larvae assessed as larval survival at 10 ug/ml after 48 hrs relative to control; method in brief: as §2
[13] = Toxicity in Galleria mellonella larvae assessed as larval survival at 5 ug/ml after 48 hrs relative to control; method in brief: as §2
[14] = Toxicity in Galleria mellonella larvae assessed as larval survival at 500 ug/ml after 72 hrs relative to control; method in brief: as §2
[15] = Toxicity in Galleria mellonella larvae assessed as larval survival at 100 ug/ml after 72 hrs relative to control; method in brief: as §2
[16] = Toxicity in Galleria mellonella larvae assessed as larval survival at 50 ug/ml after 72 hrs relative to control; method in brief: as §2
[17] = Toxicity in Galleria mellonella larvae assessed as larval survival at 10 ug/ml after 72 hrs relative to control; method in brief: as §2
[18] = Toxicity in Galleria mellonella larvae assessed as larval survival at 5 ug/ml after 72 hrs relative to control; method in brief: as §2
[19] = system: Candida albicans; test: Antibiofilm activity against Candida albicans PMC 1042 assessed as inhibition of mature biofilm formation by XTT reduction assay; type: functional
Method in brief: (§3)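 Biofilm method of Pierce et al. Biofilms were treated either during formation or once mature (24 h preformed). Metabolic activity of the cells within the biofilm was read by XTT reduction. BMIC50 is the lowest concentration giving a 50% drop in metabolic activity versus the untreated growth control. At least two experiments on separate dates, triplicate, reported as median.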

[20] = system: Candida albicans; test: Antibiofilm activity against Candida albicans PMC 1042 assessed as inhibition of biofilm formation by XTT reduction assay; type: functional; method in brief: as §3
[21] = system: Candida albicans; test: Antifungal activity against planktonic form of Candida albicans PMC 1042 by broth microdilution method; type: organism-based; settings: in vitro
Method in brief: (§4)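 Broth microdilution per CLSI M27-A3 and M27-S4. Strains were grown on Sabouraud dextrose agar at 35°C for 24 h. Final inoculum 1×10^3–5×10^3 cells/mL. Compounds were dissolved in DMSO (final <1%); 1% DMSO served as control. Final range 256–0.25 µg/mL. MIC50 is the lowest concentration giving ≥50% growth inhibition. Three independent experiments in duplicate, median; fluconazole as reference.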

[22] = system: Candida albicans; test: Antibiofilm activity against Candida albicans PMC 1082 assessed as inhibition of mature biofilm formation by XTT reduction assay; type: functional; method in brief: as §3
[23] = system: Candida albicans; test: Antibiofilm activity against Candida albicans PMC 1082 assessed as inhibition of biofilm formation by XTT reduction assay; type: functional; method in brief: as §3
[24] = system: Candida albicans; test: Antifungal activity against planktonic form of Candida albicans PMC 1082 by broth microdilution method; type: organism-based; settings: in vitro; method in brief: as §4
[25] = system: Candida albicans; test: Antibiofilm activity against Candida albicans ATCC 10261 assessed as inhibition of mature biofilm formation by XTT reduction assay; type: functional; method in brief: as §3
[26] = system: Candida albicans; test: Antibiofilm activity against Candida albicans ATCC 10261 assessed as inhibition of biofilm formation by XTT reduction assay; type: functional; method in brief: as §3
[27] = system: Candida albicans; test: Antifungal activity against planktonic form of Candida albicans ATCC 10261 by broth microdilution method; type: organism-based; settings: in vitro; method in brief: as §4

Row | SMILES | MBIC50 [1] | MBIC50 [2] | MIC50 [3] | survival at 24 h [4] | survival at 24 h [5] | survival at 24 h [6] | survival at 24 h [7] | survival at 24 h [8] | survival at 48 h [9] | survival at 48 h [10] | survival at 48 h [11] | survival at 48 h [12] | survival at 48 h [13] | survival at 72 h [14] | survival at 72 h [15] | survival at 72 h [16] | survival at 72 h [17] | survival at 72 h [18] | further results
1 | c1ccc(CNCCc2c[nH]c3ccccc23)cc1 | 32 µg/mL | 32 µg/mL | > 128 µg/mL |  |  |  |  |  |  |  |  |  |  |  |  |  |  |  | 
2 | O=[N+]([O-])c1ccccc1CNCCc1c[nH]c2ccccc12 | 8 µg/mL | 64 µg/mL | > 128 µg/mL | 100% | 90% | 90% | 100% | 100% | 100% | 90% | 90% | 100% | 100% | 100% | 90% | 90% | 100% | 100% | 
3 | O=C(NCCc1c[nH]c2ccccc12)c1ccc([N+](=O)[O-])o1 | 16 µg/mL | 128 µg/mL | > 128 µg/mL |  |  |  |  |  |  |  |  |  |  |  |  |  |  |  | 
4 | c1ccc(Oc2ccc(CNCCc3c[nH]c4ccccc34)cc2)cc1 | 2 µg/mL | 2 µg/mL | 4 µg/mL (≈ 11.7 µM) | 90% | 100% | 100% | 100% | 100% | 70% | 100% | 100% | 100% | 100% | 70% | 100% | 100% | 100% | 100% | MBIC50 [19]: 2 µg/mL; MBIC50 [20]: 8 µg/mL; MIC50 [21]: 64 µg/mL (≈ 187 µM); MBIC50 [22]: 2 µg/mL; MBIC50 [23]: 8 µg/mL; MIC50 [24]: 16 µg/mL (≈ 46.7 µM); MBIC50 [25]: 8 µg/mL; MBIC50 [26]: 8 µg/mL; MIC50 [27]: 16 µg/mL (≈ 46.7 µM)
5 | O=[N+]([O-])c1ccc(CNCCc2c[nH]c3ccccc23)o1 | 16 µg/mL | 16 µg/mL | > 128 µg/mL |  |  |  |  |  |  |  |  |  |  |  |  |  |  |  | 
6 | O=C(NCCc1c[nH]c2ccccc12)c1ccccn1 | 32 µg/mL | 32 µg/mL | > 128 µg/mL |  |  |  |  |  |  |  |  |  |  |  |  |  |  |  | 
7 | C(=C\c1ccccc1)/CNCCc1c[nH]c2ccccc12 | 64 µg/mL | 8 µg/mL | 64 µg/mL (≈ 232 µM) |  |  |  |  |  |  |  |  |  |  |  |  |  |  |  | 
8 | COc1ccc(CNCCc2c[nH]c3ccccc23)cc1[N+](=O)[O-] | 32 µg/mL | 128 µg/mL | > 128 µg/mL |  |  |  |  |  |  |  |  |  |  |  |  |  |  |  | 
9 | Brc1ccc(CNCCc2c[nH]c3ccccc23)cc1 | 8 µg/mL | 8 µg/mL | 64 µg/mL (≈ 194 µM) | 100% | 100% | 100% | 100% | 100% | 100% | 100% | 100% | 100% | 100% | 100% | 100% | 100% | 100% | 100% | MBIC50 [19]: 2 µg/mL; MBIC50 [20]: 8 µg/mL; MIC50 [21]: 16 µg/mL (≈ 48.6 µM); MBIC50 [22]: 4 µg/mL; MBIC50 [23]: 8 µg/mL; MIC50 [24]: 32 µg/mL (≈ 97.2 µM); MBIC50 [25]: 8 µg/mL; MBIC50 [26]: 8 µg/mL; MIC50 [27]: 32 µg/mL (≈ 97.2 µM)
10 | Brc1ccccc1CNCCc1c[nH]c2ccccc12 | 16 µg/mL | 16 µg/mL | 128 µg/mL (≈ 389 µM) |  |  |  |  |  |  |  |  |  |  |  |  |  |  |  | 
